# From ChEMBL document CHEMBL1157219, “Chalcones and other compounds from the exudates of Angelica keiskei and their cancer chemopreventive effects” (J Nat Prod, 2006)
# Assays:
# [1] = Scavenging activity against (+/-)-(E)-methyl-2-[(E)-hydroxyimino]-5-nitro-6-methoxy-3-hexemide-induced NO generation in human Chang liver cells; format: functional
# In short: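 Human Chang liver cells (5 × 10^5/mL) were cultured in MEM Eagle medium for 3 days. Samples (350 nmol) were added 1 min before NOR 1 (350 nmol), then incubated 1 h in a CO2 incubator. Transformed cells were counted under light microscopy (×100, >250 cells). The inhibitory ratio is transformed % with NOR 1 alone divided by transformed % with NOR 1 plus sample, with NOR 1 taken as 1.0.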
# [2] = tested on: Raji; experiment: Inhibition of TPA-induced EBV-early antigen activation in human Raji cells at 500 molar ratio relative to TPA; format: cell-based; design: scale not given: the % may be the effect or the level left; conditions: human gammaherpesvirus 4
# In short: (§1)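 Raji cells incubated 48 h at 37 °C in medium with n-butyric acid (4 mM), TPA (32 pmol) and test compound at molar ratios to TPA (1000, 500, 100). Smears were stained for EBV-EA by indirect immunofluorescence. Induction is given as % of TPA-alone control (100%).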
# [3] = tested on: Raji; experiment: Inhibition of TPA-induced EBV-early antigen activation in human Raji cells at 100 molar ratio relative to TPA; format: cell-based; design: scale not given: the % may be the effect or the level left; conditions: human gammaherpesvirus 4; in short: as §1
# [4] = Cytotoxicity against human Raji cells assessed as cell viability at 1000 molar ratio; format: cell-based; conditions: read-out: Activity
# In short: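 Raji cell viability was recorded as a percentage in the EBV-EA setup: 48 h at 37 °C with n-butyric acid (4 mM), TPA (32 pmol) and compound at 32 nmol (1000:1 molar ratio to TPA).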
# [5] = Inhibition of TPA-induced EBV-early antigen activation in human Raji cells; format: cell-based, human gammaherpesvirus 4; in short: as §1
# [6] = tested on: Raji; experiment: Inhibition of TPA-induced EBV-early antigen activation in human Raji cells at 10 molar ratio relative to TPA; format: cell-based; design: scale not given: the % may be the effect or the level left; conditions: human gammaherpesvirus 4
# [7] = tested on: Raji; experiment: Inhibition of TPA-induced EBV-early antigen activation in human Raji cells at 1000 molar ratio relative to TPA; format: cell-based; design: scale not given: the % may be the effect or the level left; conditions: human gammaherpesvirus 4; in short: as §1
# [8] = organism: Mus musculus; experiment: Inhibition of tumor promotion in mouse assessed as papilloma bearing mouse after 20 weeks; format: functional
# In short: (§2)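 Two-stage mouse skin carcinogenesis using DMBA and TPA as promoter. Groups were 15 mice housed five per cage with water ad libitum. The percentage of papilloma-bearing mice was scored at 10 and 20 weeks of promotion in treated versus untreated groups.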
# [9] = organism: Mus musculus; experiment: Inhibition of tumor promotion in mouse assessed as papilloma bearing mouse after 10 weeks; format: functional; in short: as §2
Compound,Ratio [1],Activity [2],Activity [3],viability at 1000 molar ratio [4],IC50 [5],Activity [6],Activity [7],inhibition (INH) [8],inhibition (INH) [9]
CC1(C)N([O])C(c2ccc(C(=O)O)cc2)=[N+]([O-])C1(C)C,8,–,–,–,–,–,–,–,–
C=C[C@@H](O)C#CC#C[C@@H](O)/C=C\CCCCCCCCOC(C)=O,1.2,53.1%,81.4%,60%,511 molar ratio,100%,18.7%,–,–
CC(C)=CCCC1(C)CCc2c(O)ccc(C(=O)/C=C/c3ccc(O)cc3)c2O1 (stereo not given),2.4,20.3%,64.7%,70%,273 molar ratio,87.3%,0%,–,–
COc1ccc(C(=O)CCc2ccc(O)cc2)c2c1CCC(C)(C)O2 [DEOXYDIHYDROXANTHOANGELOL H],1.6,56.7%,81.6%,60%,563 molar ratio,100%,27.4%,–,–
COc1ccc(C(=O)/C=C/c2ccc(O)cc2)c2c1CCC(C)(C)O2 [DEOXYXANTHOANGELOL H],1.5,60.5%,85.2%,60%,578 molar ratio,100%,32.1%,–,–
CC1(C)CCc2c(ccc(C(=O)/C=C/c3ccc(O)cc3)c2O)O1 [DORSMANNIN A],1.9,61.7%,86%,60%,583 molar ratio,100%,34.2%,–,–
CC1(C)[C@@H](O[C@H]2O[C@H](C(=O)O)[C@@H](O)[C@H](O)[C@H]2O[C@@H]2O[C@H](C(=O)O)[C@@H](O)[C@H](O)[C@H]2O)CC[C@]2(C)[C@H]3C(=O)C=C4[C@@H]5C[C@@](C)(C(=O)O)CC[C@]5(C)CC[C@@]4(C)[C@]3(C)CC[C@@H]12 [GLYCYRRHIZIN],2.2,63.3%,83.3%,> 80%,572 molar ratio,100%,27.4%,–,–
CC(C)=CCc1c(O)ccc(C(=O)/C=C/c2ccc(O)cc2)c1O [ISOBAVACHALCONE],2,26.3%,63%,60%,320 molar ratio,98.4%,0%,80%,20%
COc1c2ccoc2c(OC)c2oc(=O)ccc12 [ISOPIMPINELLIN],1.4,57.4%,81.5%,60%,486 molar ratio,100%,12.1%,–,–
COc1c2occc2cc2ccc(=O)oc12 [METHOXSALEN],1.3,55.2%,83.1%,60%,490 molar ratio,100%,14.2%,–,–
COc1cc(O)c2c(c1CC=C(C)C)O[C@H](c1ccc(O)cc1)CC2=O [MUNDULEAFLAVANONE B],2.3,24.9%,66.7%,70%,230 molar ratio,90.3%,0%,–,–
CC(C)=CCc1c(O)ccc2ccc(=O)oc12 [OSTHENOL],2,30.1%,69.8%,70%,290 molar ratio,90.6%,0%,–,–
CC(C)=CCC/C(C)=C/Cc1c(O)cc(O)c2c1O[C@H](c1ccc(O)cc1)CC2=O [SOPHORAFLAVANONE A],2.1,18.5%,56.4%,70%,215 molar ratio,89.3%,0%,–,–
CC1=C(/C=C/C(C)=C/C=C/C(C)=C/C(=O)O)C(C)(C)CCC1 [TRETINOIN],–,49.3%,76.3%,60%,482 molar ratio,100%,15.3%,–,–
CC(C)=CCCC(C)(O)CCc1c(O)ccc(C(=O)/C=C/c2ccc(O)cc2)c1O (stereo not given) [XANTHOANGELOL J],2.4,12.5%,66.8%,70%,264 molar ratio,90.2%,0%,–,–
